Measured values taken from ChEMBL document CHEMBL1133721, “Antitumor polycyclic acridines. 7. Synthesis and biological properties of DNA affinic tetra- and pentacyclic acridines” (J Med Chem, 2000).

Experiments:
Assay type in all cases: functional, cell-based
Settings in all cases: Homo sapiens
MDA-MB-468 = test: Inhibitory activity against MDA-468 cell line using MTT assay (ER-, amplified EGFR, mutant p53)
Method in brief: (§1)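 Cells were grown in RPMI 1640 with 2 mM L-glutamine, penicillin/streptomycin and 10% heat-inactivated FCS. Drugs were taken from 10 mM DMSO stocks. Viability was read by MTT at 0.4 mg/mL final for 4 h at 37 °C, with formazan dissolved in DMSO plus glycine buffer and read at 550 nm. IC50 is the concentration halving absorbance versus untreated controls, taken from dose-response curves.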

MCF7 [1] = test: Inhibitory activity against MCF-7 wt cell line using MTT assay (ER+,pgR+,wildtype p53); method in brief: as §1
NCI-H226 [2] = test: Inhibitory activity against NCI-H226 cell line using MTT assay(mutant p53); method in brief: as §1
NCI-H358 [3] = test: (§2) Inhibitory activity against NCI-H358 cell line using MTT assay(mutant p53); method in brief: as §1
A549 = test: Inhibitory activity against A549 cell line using MTT assay(Wild type p53); method in brief: as §1
NCI-H647 = test: Inhibitory activity against NCI-H647 cell line using MTT assay(mutant p53); method in brief: as §1
ZR-75-1 = test: Inhibitory activity against ZR-75-1 cell line using MTT assay (ER+,pgr+,mutant p53); method in brief: as §1
MDA-MB-231 = test: Inhibitory activity against MDA-231 cell line using MTT assay (ER-,EGFR+,mutant p53); method in brief: as §1
SK-BR-3 = test: Inhibitory activity against SKBR-3 cell line using MTT assay (ER-amplified erB2,mutant p53); method in brief: as §1
NCI-H460 [4] = test: Inhibitory activity against H460pv8 cell line using MTT assay
Method in brief: (§3)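 This is a 7-day MTT assay in RPMI 1640 with 2 mM L-glutamine, antibiotics and 10% heat-inactivated FCS. The H460pv8/eto variant was kept in 1 µM etoposide. MTT was used at 0.4 mg/mL final for 4 h at 37 °C, and formazan was dissolved in DMSO/glycine buffer and read at 550 nm. IC50 is the 50% absorbance reduction versus untreated controls, from dose-response curves.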

NCI-H460 [5] = test: (§4) Inhibitory activity against NCI-H460 cell line using MTT assay(Wild type p53); method in brief: as §1
T47D = test: Inhibitory activity against T47D cell line using MTT assay (ER+,mutant p53); method in brief: as §1
NCI-H460 [6] = test: Inhibitory activity against NCI-H460 cell line using MTT assay; method in brief: as §3
NCI-H322M = test: (§5) Inhibitory activity against NCI-H322 cell line using MTT assay(mutant p53); method in brief: as §1
F460pv8/eto = test: Inhibitory activity against […] using MTT assay; method in brief: as §3
NCI/ADR-RES = test: Inhibitory activity against MCF-7/adr cell line using MTT assay; method in brief: as §1
MCF7 [7] = test: Inhibitory activity against MCF7wt cell line using MTT assay; method in brief: as §1
NCI-H226 [8] = test: as §2
Method in brief: (§6)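 Human NSCLC lines grown in RPMI 1640 with 2 mM L-glutamine, penicillin/streptomycin and 10% heat-inactivated FCS. Drugs were taken from 10 mM DMSO stocks. Cells were exposed for 7 days, then given MTT at 0.4 mg/mL final for 4 h at 37 °C. Formazan was dissolved in DMSO/glycine buffer and read at 550 nm. IC50 is the 50% absorbance drop versus untreated controls, read from dose-response curves.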

NCI-H358 [9] = test: as §4; method in brief: as §6
NCI-H460 [10] = test: as §5; method in brief: as §6

Row | SMILES | IC50 (MDA-MB-468) | IC50 (MCF7 [1]) | IC50 (NCI-H226 [2]) | IC50 (NCI-H358 [3]) | IC50 (A549) | IC50 (NCI-H647) | IC50 (ZR-75-1) | IC50 (MDA-MB-231) | IC50 (SK-BR-3) | IC50 (NCI-H460 [4]) | IC50 (NCI-H460 [5]) | IC50 (T47D) | IC50 (NCI-H460 [6]) | IC50 (NCI-H322M) | IC50 (F460pv8/eto) | IC50 (NCI/ADR-RES) | IC50 (MCF7 [7]) | IC50 (NCI-H226 [8]) | IC50 (NCI-H358 [9]) | IC50 (NCI-H460 [10])
1 | N#CCCCc1cc2cccc3c2c(n1)-c1ccccc1N3 | 1870 nM | 3790 nM | 1210 nM | 2010 nM | 1330 nM | 1680 nM | 2700 nM | 2050 nM | 3450 nM | 1120 nM | 1170 nM | 3590 nM | 1170 nM | 1530 nM | – | – | – | – | – | –
2 | Nc1ccc2c(c1)Nc1c3ccccc3nc3cccc-2c13 | 40 nM | 50 nM | 170 nM | 400 nM | 80 nM | 80 nM | 30 nM | 230 nM | 20 nM | 50 nM | 70 nM | 270 nM | 70 nM | 140 nM | 120 nM | 355 nM | 50 nM | – | – | –
3 | COc1cc([C@@H]2c3cc4c(cc3[C@@H](O[C@@H]3O[C@@H]5CO[C@@H](C)O[C@H]5[C@H](O)[C@H]3O)[C@H]3COC(=O)[C@H]23)OCO4)cc(OC)c1O [ETOPOSIDE] | 600 nM | 85 nM | 240 nM | 1500 nM | 160 nM | 80 nM | 240 nM | 150 nM | 300 nM | 390 nM | 100 nM | 160 nM | 100 nM | 1590 nM | 740 nM | – | – | – | – | –
4 | c1ccc2c(c1)Nc1cccc3ccnc-2c13 | 1370 nM | 830 nM | 2340 nM | 1420 nM | 2140 nM | 2200 nM | 1550 nM | 1730 nM | 580 nM | 1100 nM | 2060 nM | 2100 nM | 2060 nM | 1860 nM | 1070 nM | – | – | – | – | –
5 | Cc1ccc2c(c1)-c1cccc3nc4ccccc4c(c13)N2 | 170 nM | 180 nM | 1220 nM | 600 nM | 810 nM | 800 nM | 390 nM | 550 nM | 450 nM | 490 nM | 710 nM | 2130 nM | 710 nM | 840 nM | 490 nM | 1210 nM | 180 nM | – | – | –
6 | c1ccc2c(c1)Nc1c3ccccc3nc3cccc-2c13 | 90 nM | 270 nM | 750 nM | 460 nM | 490 nM | 540 nM | 850 nM | 540 nM | 150 nM | 320 nM | 520 nM | 690 nM | 520 nM | 490 nM | 340 nM | 630 nM | 270 nM | – | – | –
7 | COc1cccc2c1C(=O)c1c(O)c3c(c(O)c1C2=O)C[C@@](O)(C(=O)CO)C[C@@H]3O[C@H]1C[C@H](N)[C@H](O)[C@H](C)O1 [DOXORUBICIN] | 5 nM | 1 nM | 8 nM | 130 nM | 4 nM | < 1 nM | 9 nM | 6 nM | 20 nM | 4 nM | 10 nM | 7 nM | 10 nM | 30 nM | 20 nM | – | – | – | – | –
8 | Clc1ccc2c(c1)-c1cccc3nc4ccccc4c(c13)N2 | 310 nM | 1670 nM | > 10000 nM | 6030 nM | 7100 nM | 5300 nM | 5590 nM | 5450 nM | 1030 nM | 3770 nM | 3900 nM | 5550 nM | 3900 nM | > 10000 nM | 6470 nM | 6310 nM | 1670 nM | – | – | –
9 | O=[N+]([O-])c1ccc2c(c1)Nc1c3ccccc3nc3cccc-2c13 | 40 nM | 550 nM | > 10000 nM | – | > 10000 nM | 950 nM | 30 nM | > 10000 nM | 120 nM | – | – | > 10000 nM | – | – | – | – | – | 9500 nM | > 10000 nM | > 10000 nM
10 | c1ccc2c(c1)Nc1cccc3cc4[n+](c-2c13)CCC4 | 180 nM | 150 nM | 220 nM | 110 nM | 160 nM | 120 nM | 170 nM | 190 nM | 120 nM | 130 nM | 180 nM | 160 nM | 180 nM | 170 nM | 100 nM | 165 nM | 150 nM | – | – | –
11 | N#CCCCc1cnc2c3c(cccc13)Nc1ccccc1-2 | 320 nM | 270 nM | 2720 nM | 2380 nM | 2570 nM | 2920 nM | 720 nM | 960 nM | 420 nM | 2060 nM | 2560 nM | 1310 nM | 2560 nM | 2270 nM | 1090 nM | 610 nM | 270 nM | – | – | –
12 | COc1cc(NS(C)(=O)=O)ccc1Nc1c2ccccc2nc2ccccc12 [AMSACRINE] | 490 nM | 75 nM | 1010 nM | 150 nM | 30 nM | 70 nM | 180 nM | 140 nM | 60 nM | 200 nM | 60 nM | 220 nM | 60 nM | 210 nM | 40 nM | 1160 nM | 75 nM | – | – | –
